This is a sample that favours compounds with a hit; in the whole collection about 1.5% have one here.
FLuc inhib CS = firefly luciferase enzyme inhibitors, primary screen, artefact control for luciferase-based inhibitor screens, biochemical, luminescence, ATPLite. hit rate 1.5% among 200,000. 10 min. AID 1006, 2008. inhibition, % at 10 µM. Luciferin 4-monooxygenase (Photinus pyralis), P08659;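 active = inhibition above about 50% when tested at 10 µM, limit read from the data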
Target sequence (P08659 whole entry, looked up): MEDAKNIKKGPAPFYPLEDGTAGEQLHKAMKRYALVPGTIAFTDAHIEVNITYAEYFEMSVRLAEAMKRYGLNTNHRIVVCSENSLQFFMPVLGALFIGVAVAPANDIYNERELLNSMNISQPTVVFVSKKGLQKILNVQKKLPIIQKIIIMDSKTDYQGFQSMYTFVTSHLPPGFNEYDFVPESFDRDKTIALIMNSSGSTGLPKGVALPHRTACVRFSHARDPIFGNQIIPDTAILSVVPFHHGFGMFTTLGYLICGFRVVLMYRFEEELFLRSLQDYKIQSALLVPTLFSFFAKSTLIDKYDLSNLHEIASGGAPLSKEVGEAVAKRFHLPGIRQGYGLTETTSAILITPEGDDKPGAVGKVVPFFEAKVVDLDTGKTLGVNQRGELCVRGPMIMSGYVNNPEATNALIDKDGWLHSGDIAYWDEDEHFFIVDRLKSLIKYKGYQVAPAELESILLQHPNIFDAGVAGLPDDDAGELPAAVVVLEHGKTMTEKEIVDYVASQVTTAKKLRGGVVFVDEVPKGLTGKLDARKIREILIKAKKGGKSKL
FLuc stim CS = FLuc activators, initial screening, artefact control for FLuc-dependent activation tests, biochemical, ATPlite luminescence | activation factor at 10 µM | Luciferin 4-monooxygenase (Photinus pyralis), P08659 | ATPlite luciferase biochemical, 10 min; 0 = ATP-free wells, 1 = DMSO control | 200,000 tested, under 10 active;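 active = luciferase activation factor, scaled between plate controls, of at least 2 with compound at 10 µM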
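Assay system: Luciferase/luciferin detection reagent, cell-free biochemical luciferase assay / Read-out: luciferase activation / Benchmarks: No-ATP low control, compound-free enzyme-plus-ATP high control / Medium: PBS buffer for ATP / Detection: luminescence measurement of luciferase light output / Schedule: 10 min at ambient temperature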
PPC-1+TRAIL kill = compounds killing PPC-1 cancer cells with TRAIL present, primary screen, TRAIL potentiator project, ATPLite luminescence, uHTS; PPC-1 cells + TRAIL, ATPLite viability luminescence; cell killing (% activity), % at 4 µM or 5 µM; hit rate 0.41% among 220,000; AID 1443, 2008;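 active = cell killing above 50% in the first pass at 4 µM, then a duplicate retest at 5 µM averaging 50% or more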;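 also: plate controls were cells with TRAIL plus DMSO for no effect and medium-only wells lacking cells for full effect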
C8 TRAIL sens = viability loss with TRAIL in NB7+C8 cells, primary screen, TRAIL sensitizer project, cell-based, ATPlite luminescence; inhibition (viability loss, TRAIL sensitization), % at 10 µM; hit rate 1% among 360,000; AID 624354, 2012;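 active = compounds causing at least 50% loss of cell viability in the single-dose screen, relative to plate controls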
The depositor's hits bear a star; / = not tested or not shown.

SMILES	FLuc inhib CS	FLuc stim CS	PPC-1+TRAIL kill	C8 TRAIL sens
CC(=O)N/N=C/c1c(C)[nH]n(-c2ccccc2)c1=O	4	1	-2	-2
CNc1ccc(Br)cc(C(=O)/C=C/c2cc(OC)ccc2OC)c1=O	-1	1	40	-12
Cc1ccc2c(c1)sc(=NC(=O)C1CC1)n2C	/	/	23	19
COc1ccc(C(=O)Nc2ccc(S(=O)(=O)N3CCCC3)cc2)cc1	-7	1.1	-7	2
CCOc1ccc(N/C=C/C(=O)c2ccccc2)c([N+](=O)[O-])c1	94*	0.1	73*	91*
Cc1cc2ncc(-c3ccccc3)nc2cc1C	/	/	/	27
O=c1c2c3c(sc2nc2n1N=C(c1cccs1)CS2)CCCC3	76*	0.2	78*	67*
COc1ccc(Oc2c(Cl)cnn(-c3ccc(Cl)c(Cl)c3)c2=O)cc1	-4	1	9	89*
Cc1cc(=O)[nH]c(SCC(=O)Nc2ccccc2C#N)c1C#N	-7	1.1	8	8
CCN1CCN(C(=O)C2CCC(CNS(=O)(=O)c3ccc(NC(C)=O)cc3)CC2)CC1 (centres undefined)	/	/	/	-8
O=c1[nH]c(/C=C/c2ccc(Br)cc2)nc2ccccc12	/	/	/	78*
O=C(Nc1cccnc1)c1ccc(-c2cc(Cl)ccc2Cl)o1	6	0.9	3	-5
O=CN1CCN(C(=O)Cc2ccc(Cl)cc2)CC1	/	/	/	-21
COc1ccc(/C=C2/CCC(CN3CCOCC3)C2=O)cc1 (centres undefined)	/	/	/	80*
Clc1ccc(SCc2nc3ccccc3[nH]2)cc1	19	0.8	20	17
Cc1[nH]c2ccc(C(=O)NCC(C)(C)N3CCOCC3)cc2c1C	0	1	9	-1
O=C(CSC(=S)N1CCCCC1)c1ccccc1	76*	0.2	34	54*
COc1ccc(C(=O)Nc2cc(C)c(NC(=O)c3ccccn3)cn2)cc1	/	/	/	69*
Cc1ccccc1NC(=O)NCC1CCN(C(=O)OC(C)(C)C)CC1	/	/	10	7
CCc1nnc(NC(=O)c2cc3c(s2)CCCCC3)s1	/	/	/	38
O=C(COc1ccc2ccccc2c1)NC1=NCCS1	46	0.5	11	32
CC(=NC1CCCCC1)C1=C(O)c2ccccc2C1=O	58*	0.4	35	22
c1ccc(-c2nc3ccccc3s2)nc1	61*	0.4	14	17
O/C(=C\c1nc2ccccc2nc1/C=C(\O)c1ccccc1)c1ccccc1	73*	0.3	13	-4
CCCC(=O)Nc1ccc(NC(=O)c2ccccc2)nc1	/	/	41	31
SMILES	FLuc inhib CS	FLuc stim CS	PPC-1+TRAIL kill	C8 TRAIL sens
Cc1ccc2c(c1)-c1nc3ccccc3cc1C2=NC1CCCCC1	5	0.9	25	51*
Cc1cccc2sc(NNC(=O)c3ccc(S(=O)(=O)N4CCc5ccccc5C4)cc3)nc12	-4	1	24	15
Cc1ccc(N2Cc3ccccc3C2=S)cc1	76*	0.2	39	35
CCOC(=O)c1c(C)sc2c1N(C(=O)CCl)c1cc(Cl)ccc1S2	-6	1.1	5	55*
Cc1ccccc1C(=O)N/N=C/c1ccccn1	54*	0.5	24	38
CCC(C)C(NC(N)=O)C(=O)NC1CCC(C)CC1 (centres undefined)	-9	1.1	-25	/
c1csc(C2=NNC(=NC3CCCCC3)SC2)c1	74*	0.3	24	15
O=S(=O)(NC1CCc2ccccc21)c1ccccc1 (centres undefined)	/	/	/	14
CC(C)(C)OC(=O)NCc1ccc(CNC(=O)c2[nH]cnc2C(=O)Nc2ccccc2F)cc1	/	/	/	56*
O=C(CC1CCCC1)Nc1nc2ccccc2[nH]1	21	0.8	3	51*
CCOc1ccc2oc(C(=O)O)c(C)c2c1	/	/	-3	-11
Cc1cc(C(=O)CCl)c(C)n1CCc1ccccc1	-2	1	25	/
O=C(N/N=C/c1ccc2c(c1)OCO2)c1ccc2ccccc2n1	67*	0.3	19	46
COc1ccc2c(c1)CC/C(=C\Nc1ccc3c(c1)OCO3)C2=O	68*	0.3	13	52*
CC1=C(C(=O)Nc2ccccc2)C(c2ccc(C)cc2)N=C(Nc2nc3ccccc3o2)N1 (centres undefined)	-7	1.1	8	50*
CC(C)(C)OC(=O)N/N=C\c1ccc[nH]1	62*	0.4	28	2
COc1ccc(NC2CCCN(Cc3cccc4cnccc34)C2)cc1OC (centres undefined)	/	/	/	-9
CC(C)c1nnc(NC(=O)c2nc(S(=O)(=O)Cc3ccc(F)cc3)ncc2Cl)s1	/	/	/	94*
O=C(NCCN1CCC(n2c(=O)[nH]c3ccccc32)CC1)c1ccc(F)c(C(F)(F)F)c1	/	/	/	-3
Cc1ccc(/C=C/C(=O)N2CCc3ccccc3C2)cc1	51*	0.5	32	13
COc1ccc(C(C(=O)NC2CCCC2)N(C(=O)c2snc(-c3ccc(F)cc3)c2N)c2ccc(F)cc2)cc1 (centres undefined)	-6	1.1	7	51*
COc1cc(C(=O)NNC(=O)c2cc(C)[nH]n2)cc(OC)c1OC	-4	1	34	-1
O=C(CCl)N(CCCNC(=O)C(F)(F)F)c1ccc([N+](=O)[O-])cc1	/	/	21	95*
Cc1ccc(S(=O)(=O)Nc2ccccc2C(=O)Nc2nc(-c3ccc(F)cc3)cs2)cc1	2	1	25	53*
O=C(N/N=C/c1ccc([N+](=O)[O-])o1)c1cc(-c2ccc(-c3ccccc3)cc2)nc2ccccc12	93*	0.1	80*	87*
SMILES	FLuc inhib CS	FLuc stim CS	PPC-1+TRAIL kill	C8 TRAIL sens
CC(C)c1ccc(C(=O)N2CCCCC2c2cc(C(=O)Nc3ccncc3)no2)cc1 (centres undefined)	/	/	/	-10
Cc1cc(NC(=O)c2ccc(S(=O)(=O)N(C)C)cc2)no1	-2	1	13	14
COc1ccccc1N1CCN(C(=O)C(=O)c2c(C)n(C)c3ccccc23)CC1	/	/	/	29
CCc1sc(C(=O)Nc2ccc3c(c2)OCCO3)cc1Br	/	/	/	50*
Cc1ccc(/C=C2\C(=O)ON=C2c2ccccc2)o1	60*	0.4	11	-8
COc1ccc(N(C(=O)CCl)C(C(=O)NC2CCCCC2)c2cccnc2)cc1 (centres undefined)	-10	1.1	22	94*
Cc1cc(NS(=O)(=O)c2ccc(NC(=O)CCCC(=O)O)cc2)nc(C)n1	-7	1.1	21	-10
c1ccc2[nH]c(N3CCOCC3)nc2c1	-7	1.1	3	-13
O=C(Nc1ccc(N2CCN(C(=O)c3cccs3)CC2)cc1)c1ccc([N+](=O)[O-])o1	/	/	/	94*
CCOc1ccc2nc(NC(=O)Nc3ccccc3)sc2c1	13	0.9	-5	16
O=C(NCc1nc2ccccc2[nH]1)C1=C[C@@H](c2ccc(Br)cc2)C[C@@H](OCCCCO)O1	-10	1.1	13	-21
Cc1sc2nc(CSCC(=O)Nc3ccc(C(=O)N(C)C)cc3)[nH]c(=O)c2c1C	/	/	/	14
O=C(COC(=O)c1ccc2ccccc2n1)c1ccccc1	60*	0.4	21	-2
Cc1ccc(NC2=C/C(=N/S(=O)(=O)c3cccs3)c3ccccc3C2=O)cc1	9	0.9	38	95*
Cc1cc(NCCCCCCCNc2cc(C)nc3cc([N+](=O)[O-])ccc23)c2ccc([N+](=O)[O-])cc2n1	/	/	/	58*

From PubChem
